The nature of assay [1]: Inhibition of human chitotriosidase using 4-methyumbelliferyl-beta-B-N,N'-triacetylchitotriose as substrate after 10 mins. The essentials: (§1)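 Enzymes (AfChiA1; human chitotriosidase) expressed and purified as reported earlier, assayed with fluorogenic 4MU-GlcNAc3 substrate. IC50 from triplicate measurements at each inhibitor concentration.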
The next assay has as its target Endochitinase B1 (Aspergillus fumigatus, UniProt Q873X9). The assay is described as follows: Inhibition of Aspergillus fumigatus ChitinaseB1 expressed in Escherichia coli using 4-methyumbelliferyl-beta-B-N,N'-diacetylchitobiose after 10 mins. A digest of the protocol: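 Recombinant AfChiB1, expressed and purified as reported earlier, assayed with fluorogenic 4MU-GlcNAc2 substrate. IC50 obtained from triplicate measurements at each inhibitor concentration.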

In assay [2] the target is Acidic mammalian chitinase (Mus musculus, UniProt Q91XA9). As to the kind of experiment: Inhibition of AMCase in BALB/c mouse lung homogenate using 4-methyumbelliferyl-beta-B-N,N'-diacetylchitobiose after 10 mins. The essentials:
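AMCase activity taken from lung homogenate of female BALB/C mice; 100 mg lung lobe tissue homogenized in HBSS. Substrate 4MU-GlcNAc2, fluorogenic 4-methylumbelliferone release. IC50 from triplicate measurements at each inhibitor concentration.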

A further assay has as its target T1, Endochitinase A1 (Aspergillus fumigatus, UniProt Q873Y0).
T1 sequence (Q873Y0 whole entry): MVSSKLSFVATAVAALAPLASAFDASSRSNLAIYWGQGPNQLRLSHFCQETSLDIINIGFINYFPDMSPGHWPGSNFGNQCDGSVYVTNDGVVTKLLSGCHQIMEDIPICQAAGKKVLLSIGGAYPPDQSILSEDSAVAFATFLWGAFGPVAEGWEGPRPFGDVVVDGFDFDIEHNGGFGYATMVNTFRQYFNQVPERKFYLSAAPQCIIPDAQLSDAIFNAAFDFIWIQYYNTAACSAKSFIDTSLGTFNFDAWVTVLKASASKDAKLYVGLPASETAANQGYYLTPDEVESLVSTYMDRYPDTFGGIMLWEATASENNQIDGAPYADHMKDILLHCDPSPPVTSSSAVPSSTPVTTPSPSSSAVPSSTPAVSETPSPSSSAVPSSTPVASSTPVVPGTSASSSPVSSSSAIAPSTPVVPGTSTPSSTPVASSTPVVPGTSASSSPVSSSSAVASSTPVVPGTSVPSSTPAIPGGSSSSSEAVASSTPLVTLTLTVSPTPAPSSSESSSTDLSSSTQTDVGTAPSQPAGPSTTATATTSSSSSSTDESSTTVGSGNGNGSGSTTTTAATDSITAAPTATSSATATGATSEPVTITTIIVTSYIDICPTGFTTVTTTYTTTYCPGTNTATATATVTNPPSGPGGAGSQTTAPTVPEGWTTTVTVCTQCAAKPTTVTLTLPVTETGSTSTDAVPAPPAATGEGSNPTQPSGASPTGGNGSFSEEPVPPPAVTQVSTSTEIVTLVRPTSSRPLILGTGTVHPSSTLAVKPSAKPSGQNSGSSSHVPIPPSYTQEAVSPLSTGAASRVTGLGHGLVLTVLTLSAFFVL
The assay is described as follows: Inhibition of Aspergillus fumigatus chitinaseA1 using 4-methyumbelliferyl-beta-B-N,N'-triacetylchitotriose as substrate after 10 mins. The essentials:
as §1

pIC50: −log10 of the molar value.

Chain of Acidic mammalian chitinase (Q91XA9 whole entry): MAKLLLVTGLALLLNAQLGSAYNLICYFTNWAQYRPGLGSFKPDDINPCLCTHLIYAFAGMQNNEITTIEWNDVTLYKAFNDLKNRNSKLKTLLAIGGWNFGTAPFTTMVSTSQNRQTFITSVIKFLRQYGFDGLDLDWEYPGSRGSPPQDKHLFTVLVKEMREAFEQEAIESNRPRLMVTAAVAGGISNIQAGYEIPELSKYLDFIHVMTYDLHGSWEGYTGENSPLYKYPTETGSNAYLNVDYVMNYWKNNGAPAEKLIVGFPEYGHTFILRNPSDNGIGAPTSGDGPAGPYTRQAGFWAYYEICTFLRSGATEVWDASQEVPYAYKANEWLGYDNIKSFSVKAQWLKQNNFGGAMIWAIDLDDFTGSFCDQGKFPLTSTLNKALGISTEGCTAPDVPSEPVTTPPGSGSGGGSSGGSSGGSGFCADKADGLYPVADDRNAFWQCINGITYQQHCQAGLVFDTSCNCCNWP

`Cn1cnc2c1c(=O)n(CCCn1c(=O)c3c(ncn3C)n(C)c1=O)c(=O)n2C` [BISDIONIN C]: the negative logarithm of the IC50 (pIC50) is 5.08 in assay [1], 6.70 against Endochitinase B1, 5.47 in assay [2] and less than 3.00 on Endochitinase A1.

As to `Cn1cnc2c1c(=O)n(CCCCn1c(=O)c3c(ncn3C)n(C)c1=O)c(=O)n2C` [BISDIONIN D], the pIC50 in assay [1] is 4.04; against Endochitinase B1, 5.05; against Endochitinase A1, less than 3.00.

For the molecule `Cn1cnc2c1c(=O)n(CCCCCn1c(=O)c3c(ncn3C)n(C)c1=O)c(=O)n2C` [BISDIONIN E], the results for the negative-log IC50 (pIC50) (in assay [1]; against Endochitinase B1; against Endochitinase A1) were 3.59, 5.24 and 3.09, respectively.

In the case of `Cn1cnc2c1c(=O)n(CCn1c(=O)c3c(ncn3C)n(C)c1=O)c(=O)n2C` [BISDIONIN B], the pIC50 is 3.96 in assay [1], 5.32 on Endochitinase B1, 4.05 in assay [2] and less than 3.00 on Endochitinase A1.

Source of the values: ChEMBL document CHEMBL2057153, “Bisdionin C-a rationally designed, submicromolar inhibitor of family 18 chitinases” (ACS Med Chem Lett, 2011).
